PREPL inhibitor – inhibits the human prolyl oligopeptidase-like enzyme; Q4J6C6; recombinant PREPL, fluorescence polarization activity-based probe; inhibition, % at 5.96 µM; 320,000 tested, 0.68% active; in the data active = inhibition above about 43%;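 note: 0% = enzyme with DMSO and 100% = wells lacking enzyme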
Target sequence (Q4J6C6 whole entry, looked up): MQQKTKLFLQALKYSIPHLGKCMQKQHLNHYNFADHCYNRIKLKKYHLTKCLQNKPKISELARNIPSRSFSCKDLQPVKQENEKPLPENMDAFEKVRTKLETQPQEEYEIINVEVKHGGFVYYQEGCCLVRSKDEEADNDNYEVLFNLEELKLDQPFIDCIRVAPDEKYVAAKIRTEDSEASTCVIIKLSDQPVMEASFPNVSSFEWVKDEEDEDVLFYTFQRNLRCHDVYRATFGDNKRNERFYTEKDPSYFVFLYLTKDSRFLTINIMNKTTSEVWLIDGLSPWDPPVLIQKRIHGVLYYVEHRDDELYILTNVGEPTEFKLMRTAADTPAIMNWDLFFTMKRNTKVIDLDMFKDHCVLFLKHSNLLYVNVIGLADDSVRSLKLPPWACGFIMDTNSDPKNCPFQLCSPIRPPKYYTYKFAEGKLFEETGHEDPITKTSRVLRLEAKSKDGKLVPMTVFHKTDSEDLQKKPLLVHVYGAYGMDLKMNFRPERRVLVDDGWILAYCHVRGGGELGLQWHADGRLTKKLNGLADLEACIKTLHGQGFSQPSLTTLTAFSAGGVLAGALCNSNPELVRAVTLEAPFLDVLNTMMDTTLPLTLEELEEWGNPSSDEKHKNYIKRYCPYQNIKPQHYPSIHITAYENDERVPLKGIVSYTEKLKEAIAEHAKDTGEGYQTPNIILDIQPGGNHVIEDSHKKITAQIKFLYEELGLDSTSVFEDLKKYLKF
NR3A LBD binder – NR3A (human) ligand-binding domain modulation; NR3A LBD differential scanning fluorimetry, Tm shift; 0% = protein alone, 100% = glycine-bound protein; Tm shift relative to glycine control, % at 25 µM; 340,000 tested, 2.5% active; AID 1259313;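 active = melting temperature shift of at least 10% of the positive control shift, at one fixed dose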
CSC inhib – cancer stem cell inhibition | cancer stem cell-like cells viability, luminescence | inhibition, % at 7.5 µM | 300,000 tested, 1.1% active | AID 2717; in the data active = inhibition above about 75%; inconclusive = no clear call, values can overlap the other calls; tested in HMLE shEcad cells
CHOP inhibitor – inhibitors of CHOP induction in ER stress response | CHO-K1 CHOP-promoter luciferase, tunicamycin-induced, 15-18 h | inhibition, % at 10 µM | 220,000 tested, 3.8% active | AID 2732;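 active = compounds that reduced the stress-induced luciferase reporter signal by more than about 70% of percent inhibition, limit read from the data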;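 note: 0% = tunicamycin plus vehicle and 100% = wells without tunicamycin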
T cruzi repl – blocks replication of Trypanosoma cruzi; T. cruzi beta-gal in NIH3T3, luminescence, 90 h; inhibition, % (test concentration not listed); 300,000 tested, 1.4% active; AID 1885;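 active = mean inhibition across valid replicates above about 55%, limit read from the data; inconclusive = mean below that limit but half or more replicates reach it; inactive = mean below it, under half of replicates reach it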;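 note: signal also drops with host cell toxicity which is not excluded here; 0% = plate median of DMSO wells and 100% = zero luminescence signal; higher percent means less beta-gal luminescence so fewer parasites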
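Read-out: Parasite load inhibition, % | Test system: Mouse NIH/3T3 fibroblasts infected with β-gal-expressing T. cruzi Tulahuen C4 | Amount: 5,000 cells/well | Medium: DMEM, 2% fetal bovine serum | Signal: GalScreen β-gal luminescence, detergent lysis, 60 min | Timing: 3 h attach, ≥90 h co-culture | Also added: Tulahuen C4 trypomastigotes, 5000/well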
Beta cell apopt – blocks beta cell apoptosis; INS-1E cytokine-induced death, ATP luminescence, 48 h; percent of positive-control rescue, neutral wells zero; protection from apoptosis, % (test concentration not listed); 300,000 tested, 0.8% active;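 active = Every replicate reaches about 75%, or at least half do and their mean reaches it too, limit read from the data; inconclusive = At least half of replicates reach the limit but their mean does not; inactive = Under half of replicates reach the limit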;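 note: 0% = cytokine-treated negative control wells and 100% = positive control rescue; higher means more ATP so stronger rescue from cytokine killing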
Numbers without * were called inactive; ? = inconclusive; . = not tested or not shown. Shown are actives, neighbours in structure and some others; about 6.7% of the full set was active somewhere.

SMILES	PREPL inhibitor	NR3A LBD binder	CSC inhib	CHOP inhibitor	T cruzi repl	Beta cell apopt
C#CCOCCOCCOCCNc1nc(N2CCN(C(=O)[C@H](Cc3cc4ccccc4[nH]3)n3cc(C(N)CC(C)C)nn3)CC2)nc(N2CCN(C(=O)[C@H](CCC(=O)O)n3cc(C(N)[C@H](C)CC)nn3)CC2)n1 (some centres not stated)	22.2	-1.5	-6.2	7.2	-0.4	6.0
Cc1[nH]c2ccccc2c1CN1CCC(Cc2ccccc2)CC1	24.9	-0.6	62.7	-70.1	93.9*	103.7*
Cc1ccccc1OCC(=O)NCC(=O)N/N=C/c1ccc(Br)o1	2.3	-2.1	-1.3	1.8	37.0	-9.8
O=C(Nc1cccc(F)c1)Nc1ccc2c(c1)OCO2	.	36.6*	-4.0	.	20.0	0.7
CC(=O)Nc1cccc(NC(=O)CS(=O)(=O)c2cn(CC(=O)N(C(C)C)C(C)C)c3ccccc23)c1	-18.4	-1.7	-5.3	.	-0.8	-13.8
CN1CCc2c(sc3c2c(=O)n(-c2ccccc2)c2nnc(SCc4ccccc4)n32)C1	24.2	0.5	.	18.5	70.6*	-6.7
CCC1CCCCN1CCCCOc1cccc(Cl)c1 (configuration not stated)	18.8	0.0	0.1	.	6.3	2.5
CN(C)CCCN=Cc1c(O)n(Cc2ccc3c(c2)OCO3)c(=O)c2ccccc12	31.7	.	-2.7	4.0	74.6*	5.1
CCC(C)NS(=O)(=O)c1ccc(NC(=O)C(Sc2ccccc2)c2ccccc2)cc1 (configuration not stated)	-15.1	12.5*	2.9	8.6	57.5*	18.8
COc1ccc(OCC(O)CNS(=O)(=O)c2cccc(Cl)c2)cc1 (configuration not stated)	-4.3	1.5	2.2	8.3	3.6	-0.8
CCC(CO)Oc1cc(NCc2ccc(C(F)(F)F)cc2)c2ncn(C(C)C)c2c1 (configuration not stated)	42.5	-3.7	.	.	.	-2.3
S=c1[nH]nc(CSCCOc2ccc(Cl)cc2Cl)o1	0.1	-6.4	13.9	-8.8	-7.2	-2.0
COc1cc(-c2nc(-c3ccc4c(c3)-c3ccccc3S4(=O)=O)c(-c3ccccc3)[nH]2)cc(OC)c1O	22.8	7.2	37.1	91.6*	50.8	10.2
Cc1cc(Nc2ccc(Cl)cc2)n(-c2ccccc2)n1	10.2	-8.3	-4.7	19.4	11.9	-7.7
CC(C)=CCc1c([C@@H]2CCc3ccc(O)cc3O2)cc2c(c1O)OC(C)(C)C=C2	3.7	-3.7	-12.4	.	1.7	-4.5
C=CCNC(=O)O/N=C/c1csc([N+](=O)[O-])c1	-3.6	0.8	-16.9	6.6	57.4*	-12.6
CCc1nnc(NC(=O)CCC(=O)Nc2ccc(Cl)cc2)s1	-8.6	-0.2	-3.1	.	6.3	-10.5
COc1cccc(CN(C(=O)Cc2c[nH]c3ccccc23)C(C(=O)NC2CCCCC2)c2ccc(C)o2)c1 (configuration not stated)	4.4	22.8*	-6.5	9.3	34.4	19.7
Cc1ccc(CN(C)CCc2ccccn2)cc1	21.1	-1.6	8.3	-2.2	66.9*	-2.8
O=C(Nc1cccnc1)C1(F)C(F)(F)C(F)(F)C(F)(F)C(F)(F)C1(F)F	3.0	-5.3	-9.3	49.9	-14.9	109.5*
COc1ccc(/C(C)=N/NC(=O)c2cccc(S(=O)(=O)N3CCCC3)c2)c(O)c1	7.4	.	100.0*	.	60.9*	108.7*
Cc1ccc(C)c(C(C)NC(=O)Cc2cccs2)c1 (configuration not stated)	13.1	-0.2	-2.7	.	-3.9	2.0
CC(C)CC(C(=O)NC1CCCC1)N(Cc1ccc2c(c1)OCO2)C(=O)c1snc(C(N)=O)c1N (configuration not stated)	-4.2	-1.3	-17.2	80.8*	10.7	-2.2
Cc1cccc(NC(=S)NCc2ccco2)c1C	9.8	-1.7	-6.6	-2.4	-10.4	-2.9
CCOCCc1nnc(NC(=O)C(CC)c2ccccc2)s1 (configuration not stated)	-8.2	-1.9	-16.7	-8.5	9.4	-0.5
SMILES	PREPL inhibitor	NR3A LBD binder	CSC inhib	CHOP inhibitor	T cruzi repl	Beta cell apopt
COCC(=O)Nc1sc2c(c1C(=O)OC)CCCC2	10.0	-0.6	-11.5	-15.8	1.8	-6.5
O=C(OCc1cccc(F)c1)c1cc2ccccc2cc1O	1.8	0.0	1.0	.	-0.6	-4.3
CCOC(=O)c1nc(Nc2ccc(Nc3ccccc3)cc2)c2ccccc2n1	.	1.9	.	-16.5	16.3	.
COc1cc(NC(=O)c2ccc(Cl)cc2Cl)ccc1NC(=O)c1cccs1	1.8	-1.4	3.6	-1.2	1.7	-2.3
O=C1N/C(=N\N=C\c2cccnc2)SC1Cc1ccc(SC(F)F)cc1 (configuration not stated)	10.6	-14.6	99.0*	34.7	61.8*	88.0*
COc1ccc(CCN2C(=O)CSC2c2ccc(F)cc2)cc1 (configuration not stated)	1.5	0.9	-15.9	.	3.1	-6.8
CCCCOC(=O)c1nc[nH]c1C(=O)OCCCC	7.9	0.2	-11.6	6.1	-4.7	-3.8
COc1ccc(Br)cc1CNC(=O)CCc1nc(-c2ccc(C)cc2)no1	-7.6	-24.1	-15.0	75.6*	12.5	0.2
COc1ccc2nc(Nc3nc(C)c(C(C)=O)s3)sc2c1	19.9	10.7*	18.0	-54.0	32.5	30.9
COC(C(=O)Nc1ccnn1C1CCN(Cc2ccc(C)s2)CC1)c1ccccc1 (configuration not stated)	6.0	0.9	2.5	.	7.4	-3.3
O=C(Cc1cccc2ccccc12)Nc1ccc(OC(F)F)c(Cl)c1	-7.6	23.5*	10.7	64.1	29.2	-9.5
O=C(COC(=O)c1cccc2c1C(=O)c1ccccc1C2=O)NC1CCCCC1	7.2	0.4	17.5	36.3	12.7	-1.6
Cc1cc(NC(=O)CCCSc2nc(-c3ccco3)cc(C(F)(F)F)n2)no1	13.3	0.7	-11.2	87.9*	4.7	6.4
CCOC(=O)N1CCN(C(=O)Cn2nc(C)n3nc(-c4ccccc4)cc3c2=O)CC1	13.7	-1.1	-5.9	.	12.4	2.2
COc1ccc(CCNC(=O)C/C(C)=N/NC(=O)C23CC4CC(CC(C4)C2)C3)cc1OC	13.1	29.9*	20.1	23.5	2.8	1.6
O=C(CN1CCN(S(=O)(=O)c2ccc(F)c(Cl)c2)CC1)N1CCNC1=O	-2.3	0.1	.	.	.	-1.3
C=CCNC(=O)c1sccc1Oc1ccc(F)cc1[N+](=O)[O-]	-1.7	-1.5	-11.8	6.3	-3.0	-3.9
Cc1cccc(NC(=O)CCC(=O)N/N=C/c2ccc(O)cc2O)c1	7.0	5.3	79.3*	.	-8.5	-0.3
Cc1ccc2c(c1)CCCN2S(=O)(=O)c1cccc(C(=O)Nc2ccccc2C(=O)O)c1	6.5	.	62.0	.	58.0*	3.0
Cc1nc2cc(C(F)(F)F)ccc2n1CCNc1nc(-c2ccc([N+](=O)[O-])c(Cl)c2)cs1	22.8	25.0*	27.0	.	8.9	1.9
Cc1cccc(NC(=O)Nc2ccc(C#N)cc2)n1	-6.2	1.3	10.7	77.2*	19.7	-19.2
O=C(CCc1ccccc1)c1c(O)cc(O)cc1O	-6.9	13.3*	29.6	-6.7	9.6	.

High-throughput results (PubChem)
